Experimental data taken from ChEMBL document CHEMBL4364256, “Design, synthesis and biological evaluation of antimicrobial diarylimine and -amine compounds targeting the interaction between the bacterial NusB and NusE proteins” (Eur J Med Chem, 2019).
In brackets after ≈: the same amount, converted by molar mass.

Key:
Bacillus subtilis = assay: Inhibition of N-terminal LgBiT-fused Bacillus subtilis NusB expressed in Escherichia coli BL21(DE3)pLysS interaction with C- terminal SmBiT-fused Bacillus subtilis NusE expressed in Escherichia coli BL21(DE3)pLysS at 100 uM preincubated for 10 mins followed by NusE addition and measured after 10 mins by nano-glo luciferase assay relative to control
Procedure, shortened: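 NusB and NusE were mixed 1:1 at 1 µM in PBS, with compound at 100 µM. The read-out was percent inhibition of the NusB-NusE interaction.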

Enterococcus faecium = assay: Antimicrobial activity against Enterococcus faecium ATCC 19433 incubated for 20 hrs by microdilution method; format: functional; details: ATCC 19433, 20 h
Procedure, shortened: (§1)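 Broth microdilution MIC testing done following CLSI guidelines.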

Streptococcus pneumoniae = assay: Antimicrobial activity against Streptococcus pneumoniae ATCC 49619 incubated for 20 hrs by microdilution method; format: functional; details: ATCC 49619, 20 h; procedure, shortened: as §1
Acinetobacter baumannii = assay: Antimicrobial activity against Acinetobacter baumannii ATCC 19606 incubated for 20 hrs by microdilution method; format: functional; details: ATCC 19606 = CIP 70.34 = JCM 6841, 20 h; procedure, shortened: as §1
Pseudomonas aeruginosa = assay: Antimicrobial activity against Pseudomonas aeruginosa ATCC 27853 incubated for 20 hrs by microdilution method; format: functional; details: ATCC 27853, 20 h; procedure, shortened: as §1
Staphylococcus aureus [1] = assay: microbe, parasite or virus in culture; details: ATCC 25923, 20 h
Staphylococcus aureus [2] = assay: microbe, parasite or virus in culture; details: ATCC 29213, 20 h
[3] = microbe, parasite or virus in culture; details: Enterobacter cloacae, ATCC 13047, 20 h

SMILES	inhibition (Bacillus subtilis) [%]	MIC (Enterococcus faecium) [µg/mL]	MIC (Streptococcus pneumoniae) [µg/mL]	MIC (Acinetobacter baumannii) [µg/mL]	MIC (Pseudomonas aeruginosa) [µg/mL]	MIC (Staphylococcus aureus [1]) [µg/mL]	MIC (Staphylococcus aureus [2]) [µg/mL]	MIC [3] [µg/mL]
CC(C)(C)c1cccc(/N=C/c2cc([N+](=O)[O-])ccc2O)c1	51.3	> 256	256 (≈ 858 µM)	128 (≈ 429 µM)	> 256	4 (≈ 13.4 µM)	16 (≈ 53.6 µM)	> 256
C#Cc1cccc(NCc2cc(F)ccc2O)c1	61.8	32 (≈ 133 µM)	16 (≈ 66.3 µM)	128 (≈ 531 µM)	> 256	32 (≈ 133 µM)	32 (≈ 133 µM)	> 256
C#Cc1cccc(/N=C/c2cc([N+](=O)[O-])cc(Br)c2O)c1	74.1	> 256	128 (≈ 371 µM)	256 (≈ 742 µM)	> 256	32 (≈ 92.7 µM)	32 (≈ 92.7 µM)	> 256
O=[N+]([O-])c1ccc(O)c(CNc2cccc(O)c2)c1	66.7	> 256	128 (≈ 492 µM)	> 256	> 256	64 (≈ 246 µM)	128 (≈ 492 µM)	> 256
O=[N+]([O-])c1ccc(O)c(CNC2CCCCC2)c1	58.2	> 256	> 256	> 256	> 256	> 256	> 256	> 256
C#Cc1cccc(NCc2cc(CC#N)ccc2O)c1	44.7	32 (≈ 122 µM)	8 (≈ 30.5 µM)	> 256	> 256	64 (≈ 244 µM)	32 (≈ 122 µM)	> 256
C#Cc1cccc(/N=C/c2cc(Cl)cc(Cl)c2O)c1	54.2	256 (≈ 882 µM)	8 (≈ 27.6 µM)	128 (≈ 441 µM)	> 256	32 (≈ 110 µM)	64 (≈ 221 µM)	> 256
C#Cc1cccc(NCc2cc(C#N)ccc2O)c1	64.8	64 (≈ 258 µM)	16 (≈ 64.4 µM)	> 256	> 256	32 (≈ 129 µM)	32 (≈ 129 µM)	> 256
O=[N+]([O-])c1ccc(O)c(/C=N/c2ccc(Cl)cc2)c1	50	256 (≈ 925 µM)	64 (≈ 231 µM)	> 256	> 256	8 (≈ 28.9 µM)	32 (≈ 116 µM)	> 256
O=[N+]([O-])c1ccc(O)c(CNc2cccc3ccccc23)c1	47.4	16 (≈ 54.4 µM)	16 (≈ 54.4 µM)	256 (≈ 870 µM)	> 256	4 (≈ 13.6 µM)	4 (≈ 13.6 µM)	> 256
C#Cc1cccc(NCc2cccc([N+](=O)[O-])c2)c1	33.1	> 256	> 256	> 256	> 256	> 256	> 256	> 256
C#Cc1cccc(NCc2cccc([N+](=O)[O-])c2O)c1	64.5	> 256	256 (≈ 954 µM)	> 256	> 256	128 (≈ 477 µM)	16 (≈ 59.6 µM)	> 256
O=[N+]([O-])c1ccc(O)c(/C=N/C2CCCCC2)c1	68.3	> 256	16 (≈ 64.4 µM)	256 (≈ 1030 µM)	> 256	4 (≈ 16.1 µM)	8 (≈ 32.2 µM)	> 256
O=[N+]([O-])c1ccc(O)c(CNc2ccc(C(F)(F)F)cc2)c1	54.1	32 (≈ 102 µM)	16 (≈ 51.2 µM)	32 (≈ 102 µM)	> 256	8 (≈ 25.6 µM)	8 (≈ 25.6 µM)	256 (≈ 820 µM)
C#Cc1cccc(/N=C/c2cc(OC)ccc2O)c1	29.3	> 256	> 256	128 (≈ 509 µM)	> 256	> 256	> 256	> 256
C#Cc1ccccc1/N=C/c1cc([N+](=O)[O-])ccc1O	71.4	> 256	32 (≈ 120 µM)	> 256	> 256	4 (≈ 15 µM)	16 (≈ 60.1 µM)	> 256
C#Cc1cccc(/N=C/c2cc(CC#N)ccc2O)c1	49.9	> 256	> 256	64 (≈ 246 µM)	> 256	256 (≈ 983 µM)	> 256	> 256
C#Cc1cccc(NCc2cc(C(=O)OC)ccc2O)c1	57.1	32 (≈ 114 µM)	8 (≈ 28.4 µM)	> 256	> 256	32 (≈ 114 µM)	16 (≈ 56.9 µM)	> 256
